We go through 16 compounds from ChEMBL document CHEMBL1129598, “Design, synthesis, and in vitro evaluation of cyclic nitrones as free radical traps for the treatment of stroke” (J Med Chem, 1996).

Data set [1] can be described thus: In vitro inhibition of oxidation of soybean phosphatidylcholine liposomes using lipid peroxidation assay. Type of data set: functional, Glycine max. The procedure, abridged:
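Soybean phosphatidylcholine liposomes were oxidised with an Fe²⁺/Fe³⁺ mixture to start peroxidation, with test agent present, and oxidation products were then analysed. A reference cyclic nitrone was run as an internal standard in each experiment. Runs were rejected if its value deviated by more than 15% from its established value.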

Data set [2] can be described thus: lipophilicity of the compound. Format: physicochemical. The settings on record: reversed-phase HPLC. In outline: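 Lipophilicity was measured by reversed-phase HPLC as log k′_w. Samples at 0.5 mg/mL in MeOH were run on a C18 column (15 cm × 4.6 mm, 5 µm). Elution used 32–62% MeOH in pH 7.4 phosphate buffer, at three MeOH levels per compound.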

The term IC50 denotes the concentration at which inhibition is half-maximal.

Regarding `CC1(C)Cc2ccccc2C=[N+]1[O-]`, in data set [1], half-maximal inhibition (IC50) was put at 1670 µM. The “Log K'W” value in data set [2] was found to be 1.9. With `CC(C)(C)/[N+]([O-])=C/c1ccccc1`, 14300 µM corresponded to half-maximal inhibition in data set [1] (IC50). `[O-][N+]1=Cc2ccccc2CCC12CCCCC2` registered an IC50 in data set [1] of 730 µM. For the same compound, the “Log K'W” value in data set [2] is given as 2.99. The corresponding values for `CC1(C)c2cc(O)ccc2C=[N+]1[O-]` are 810 µM and 0.68. Turning to `CC1(C)Cc2sccc2C=[N+]1[O-]`, the IC50 in data set [1] amounted to 1590 µM. The “Log K'W” value in data set [2] is on record as 1.57. In turn, `[O-][N+]1=Cc2ccccc2CCC12CCOCC2` gave an IC50 in data set [1] of 310 µM. The “Log K'W” value in data set [2] was 1.98. For the compound `COc1ccc2c(c1)C(C)(C)[N+]([O-])=C2`, half-maximal inhibition in data set [1] (IC50) required 910 µM. Further, the “Log K'W” value in data set [2] worked out at 1.75. The corresponding values for `CC1(C)Cc2ccoc2C=[N+]1[O-]` are 1070 µM and 1.16. On to `CC1(C)Cc2c(ccc3ccccc23)C=[N+]1[O-]`, for which half-maximal inhibition in data set [1] (IC50) was put at 100 µM. Besides, the “Log K'W” value in data set [2] is listed as 2.67. Compound `CC1(C)Cc2ccsc2C=[N+]1[O-]` came in with a half-inhibitory concentration (IC50) in data set [1] of 1720 µM. The “Log K'W” value in data set [2] was determined as 1.47.

`COc1cccc2c1C=[N+]([O-])C2(C)C` gave an IC50 in data set [1] of 1090 µM. For the same compound, the “Log K'W” value in data set [2] is reported as 1.98.

With `CC1(C)c2ccccc2C=[N+]1[O-]`, the IC50 in data set [1] was found to be 1360 µM. Further, in data set [2], the “Log K'W” value is reported as 1.61.

`Cc1cc2c(c(C)c1O)CCC(C)(C)[N+]([O-])=C2` showed an IC50 in data set [1] of 22 µM. The “Log K'W” value in data set [2] stood at 2.29. `CC1(C)Cc2ccc3ccccc3c2C=[N+]1[O-]` yielded a 50% inhibitory concentration (IC50) in data set [1] of 69 µM. Further, the “Log K'W” value in data set [2] was 2.69. `[O-][N+]1=Cc2ccccc2CC12CCOCC2` returned a half-inhibitory concentration (IC50) in data set [1] of 1240 µM. Besides, in data set [2], the “Log K'W” value is 1.65.

The compound `Cc1cc2c(c(C)c1O)CC(C)(C)[N+]([O-])=C2` displayed an IC50 in data set [1] of 66 µM. In addition, in data set [2], the “Log K'W” value is given as 1.82.
